Holding throughout (format): functional, organism-based
In test [1] the test system is Plasmodium falciparum. The test can be described thus: Inhibition of Plasmodium falciparum in HRP2 ELISA. A digest of the protocol:
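Fresh P. falciparum clinical isolates from untreated patients with confirmed monoinfection, unfrozen, unwashed, not precultured, no serum added; 1.5% hematocrit in complete RPMI 1640 with 0.5% Albumax and 25 mg/liter gentamicin, tested in duplicate. Twofold serial dilutions, seven concentrations plus drug-free control, on predried plates; 72 h at 37.5°C under 5% CO2/5% O2/90% N2. Plates freeze-thawed twice, HRP2 sandwich ELISA at 450 nm; IC50 by nonlinear regression.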

The subject of test [2] is Plasmodium falciparum. In words: Inhibition of Plasmodium falciparum AZ10011003 isolate in HRP2 ELISA. A digest of the protocol: (§1)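 Fresh pre-treatment clinical P. falciparum isolates, unfrozen, unwashed and not precultured, in duplicate at 1.5% hematocrit in RPMI 1640 with 0.5% Albumax and 25 mg/liter gentamicin. Plates carried predried twofold dilutions, single or in an 8x8 checkerboard. Incubation was 72 h at 37.5°C in 5% CO2/5% O2/90% N2, then two freeze-thaws. HRP2 sandwich ELISA read at 450 nm; IC50 from nonlinear regression.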

For test [3], the system named is Plasmodium falciparum. In words: Inhibition of Plasmodium falciparum AZ10011008 isolate in HRP2 ELISA. The method in brief: as §1
For test [4], the system named is Plasmodium falciparum. In words: Inhibition of Plasmodium falciparum AZ10011017 isolate in HRP2 ELISA.
Test [5] concerns Plasmodium falciparum. In words: Inhibition of Plasmodium falciparum AZ10011022 isolate in HRP2 ELISA. The method in brief: as §1

Values after ≈ are worked out from the molar mass of the structure shown.

With `C[C@H]1[C@@H](O)O[C@@H]2O[C@@]3(C)CC[C@H]4[C@H](C)CC[C@@H]1[C@@]24OO3` [ARTENIMOL], the IC50 amounted to 0.00053 µg/mL (≈ 0.00186 µM) in the test on Plasmodium falciparum [1]; 0.00024 µg/mL (≈ 0.000844 µM) with Plasmodium falciparum [2]; 0.00091 µg/mL (≈ 0.0032 µM) in the test on Plasmodium falciparum [3]; 0.00027 µg/mL (≈ 0.00095 µM) with Plasmodium falciparum [4]; 0.00038 µg/mL (≈ 0.00134 µM) in the test with Plasmodium falciparum [5]. This compound also had an IC90 in the test with Plasmodium falciparum [1] of 0.00143 µg/mL (≈ 0.00503 µM). For the same compound, in the test with Plasmodium falciparum [1], the IC99 is 0.00228 µg/mL.
In the test with Plasmodium falciparum [1], `OC(c1cc(C(F)(F)F)nc2c(C(F)(F)F)cccc12)C1CCCCN1` (centres undefined) [MEFLOQUINE] returned an IC90 of 0.031 µg/mL (≈ 0.0819 µM) and an IC99 of 0.0467 µg/mL.
In the test on Plasmodium falciparum [1], `CCN(CC)CCCC(C)Nc1ccnc2cc(Cl)ccc12` (centres undefined) [CHLOROQUINE] came in with an IC90 of 0.13 µg/mL (≈ 0.405 µM) and an IC99 of 0.172 µg/mL.
For the compound `CC[C@H]1OC(=O)[C@H](C)[C@@H](O[C@H]2C[C@@](C)(OC)[C@@H](O)[C@H](C)O2)[C@H](C)[C@@H](O[C@@H]2O[C@H](C)C[C@H](N(C)C)[C@H]2O)[C@](C)(O)C[C@@H](C)CN(C)[C@H](C)[C@@H](O)[C@]1(C)O` [AZITHROMYCIN], the half-inhibitory concentration (IC50) in the test on Plasmodium falciparum [1] is 2.57 µg/mL (≈ 3.43 µM); in the test on Plasmodium falciparum [2] it was 2.44 µg/mL (≈ 3.26 µM); in the test on Plasmodium falciparum [3], 5.34 µg/mL (≈ 7.13 µM); in the test on Plasmodium falciparum [4], 1.98 µg/mL (≈ 2.64 µM); with Plasmodium falciparum [5] it was 2.19 µg/mL (≈ 2.92 µM). In the test with Plasmodium falciparum [1], the 90% effect level (IC90) was put at 13.3 µg/mL (≈ 17.8 µM). It took 23.9 µg/mL to reach the 99% level in the test with Plasmodium falciparum [1] (IC99).
With `C=C[C@H]1CN2CC[C@H]1C[C@H]2[C@H](O)c1ccnc2ccc(OC)cc12` [QUININE], the IC50 turned out to be 0.0644 µg/mL (≈ 0.198 µM) in the test with Plasmodium falciparum [1], 0.123 µg/mL (≈ 0.38 µM) with Plasmodium falciparum [2], 0.0828 µg/mL (≈ 0.255 µM) in the test with Plasmodium falciparum [3] and 0.116 µg/mL (≈ 0.359 µM) in the test with Plasmodium falciparum [5]. The IC90 with Plasmodium falciparum [1] is 0.173 µg/mL (≈ 0.533 µM). In the test with Plasmodium falciparum [1], this compound registered an IC99 of 0.251 µg/mL.

These data come from ChEMBL document CHEMBL1142189 (Antimicrob Agents Chemother, 2007).
